Source: ChEMBL document CHEMBL4819003, “Optimization of novel oxidative DIMs as Nur77 modulators of the Nur77-Bcl-2 apoptotic pathway” (Eur J Med Chem, 2021)
Active and inactive are the calls of the source. The calls are words filed in the database; no cut-off is given here.

Key:
[1] = Half life in male Sprague-Dawley rat at 5 mg/kg, po measured for 36 hrs by LC-MS/MS analysis; assay type: ADME, organism-based; conditions: in vivo
[2] = Cmax in female Sprague-Dawley rat at 5 mg/kg, po measured for 36 hrs by LC-MS/MS analysis; assay type: ADME, organism-based; set-up: route oral, time 36 hrs, dose 5 mg/kg; conditions: in vivo
[3] = AUC (0 to t) in female Sprague-Dawley rat at 0.5 mg/kg, iv measured for 36 hrs by LC-MS/MS analysis; assay type: ADME, organism-based; set-up: dose 0.5 mg/kg, time 36 hrs; conditions: in vivo
Procedure, shortened: (§1)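 Sprague-Dawley rats (200–220 g), three per sex per route, were dosed at 0.5 mg/kg IV or 5 mg/kg PO in DMSO/Tween-80/water (1:5:94). Heparinized blood was drawn from 5 min to 36 h after IV dosing and from 1 h to 36 h after oral dosing. Plasma was deproteinized with methanol (2% HCl) plus carbamazepine internal standard, measured by LC-MS/MS, and reported as mean ± SD.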

[4] = MRT(0 to t) in female Sprague-Dawley rat at 0.5 mg/kg, iv measured for 36 hrs by LC-MS/MS analysis; assay type: ADME, organism-based; conditions: in vivo
[5] = Oral bioavailability in female Sprague-Dawley rat at 5 mg/kg measured for 36 hrs by LC-MS/MS analysis; assay type: ADME, organism-based; conditions: in vivo
Procedure, shortened: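 Sprague-Dawley rats (200–220 g), three males and three females per route group. Dosed 5 mg/kg orally or 0.5 mg/kg IV as a solution in DMSO/T-80/H2O (1:5:94 by volume). Heparinized blood was drawn from 5 min to 36 h after IV and 1–36 h after oral dosing. Plasma was protein-precipitated with methanol (2% HCl) plus carbamazepine internal standard and assayed by LC-MS/MS. Parameters were taken from concentration-time data; n = 3 per sex, mean ± SD.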

[6] = Cmax in female Sprague-Dawley rat at 0.5 mg/kg, iv measured for 36 hrs by LC-MS/MS analysis; assay type: ADME, organism-based; set-up: route intravenous, time 36 hrs, dose 0.5 mg/kg; conditions: in vivo
[7] = MRT(0 to t) in male Sprague-Dawley rat at 0.5 mg/kg, iv measured for 36 hrs by LC-MS/MS analysis; assay type: ADME, organism-based; conditions: in vivo
[8] = MRT(0 to t) in female Sprague-Dawley rat at 5 mg/kg, po measured for 36 hrs by LC-MS/MS analysis; assay type: ADME, organism-based; conditions: in vivo
[9] = AUC (0 to t) in female Sprague-Dawley rat at 5 mg/kg, po measured for 36 hrs by LC-MS/MS analysis; assay type: ADME, organism-based; set-up: dose 5 mg/kg, time 36 hrs; conditions: in vivo; procedure, shortened: as §1
[10] = biological target: Nuclear receptor subfamily 4immunitygroup A member 1 (Homo sapiens, UniProt P22736); assay: Modulation of GFP-Nur77 (unknown origin) transfected in human HEK293T cells co-transfected with Flag-tagged Bcl2 assessed as interaction of Nur77 with Bcl2 in mitochondria at 0.5 uM measured after 2 hrs by confocal microscopy; conditions: filed as modulator
Procedure, shortened: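 HEK293T cells were lipofectamine-cotransfected with Flag-Bcl-2 and GFP-Nur77 or GFP-Nur77-LBD, then given 0.5 μM compound for 2 h. Cells were fixed in 4% paraformaldehyde, permeabilised with 0.1% Triton X-100, blocked in 1% BSA and stained with anti-Flag plus DAPI. Mitochondrial colocalisation with Bcl-2 was read by confocal microscopy.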

[11] = Oral bioavailability in male/female Sprague-Dawley rat at 5 mg/kg measured for 36 hrs by LC-MS/MS analysis; assay type: ADME, organism-based; conditions: both, in vivo
Procedure, shortened: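 Sprague-Dawley rats (200–220 g), four per route group (2 male, 2 female), given 0.5 mg/kg IV or 5 mg/kg orally in DMSO/T-80/H2O (1:5:94). Heparinized blood was sampled at 5 min–36 h after IV and at 0.5, 1, 3, 4, 6, 8, 10, 12, 24 and 36 h after oral dosing. Plasma was methanol (2% HCl)-precipitated with carbamazepine internal standard and quantified by LC-MS/MS. Parameters reported as mean ± SD.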

[12] = Half life in male/female Sprague-Dawley rat at 0.5 mg/kg, iv measured for 36 hrs by LC-MS/MS analysis; assay type: ADME, organism-based; conditions: both, in vivo
[13] = Cmax in male/female Sprague-Dawley rat at 5 mg/kg, po measured for 36 hrs by LC-MS/MS analysis; assay type: ADME, organism-based; set-up: route oral, time 36 hrs, dose 5 mg/kg; conditions: both, in vivo
MEF = assay: Induction of apoptosis in wild type mouse MEF cells assessed as PARP cleavage at 0.5 uM measured after 6 hrs by western blot assay; assay type: functional, cell-based
Procedure, shortened: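 Wild-type, Nur77−/− or Bcl-2−/− mouse embryonic fibroblasts grown in DMEM with 10% FBS and treated with 0.5 µM for 6 h. PARP cleavage detected by western blot, primary antibodies at 1:1000, ECL.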

SW-620 = assay: Induction of apoptosis in human SW-620 cells assessed as viable cells at 0.5 uM measured after 6 hrs by Annexin V-FITC/PI staining based flow cytometry method (reference value: 98.37%); assay type: functional; conditions: read-out: Activity
Procedure, shortened: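 Cells seeded at 1×10^6 per well and treated with 0.5 µM for 6 h. Floating and adherent cells pooled, stained with Annexin V-FITC for 10 min and propidium iodide for 5 min, then analysed immediately by flow cytometry in FITC and PC5.5 channels. Mean ± SD, n = 3.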

Mus musculus = assay: Antitumour activity against FVB/N mammary tumor MMTV-PyMT mouse model assessed as inhibition of tumour growth at 3 mg/kg, po administered daily for 14 days; assay type: functional, organism-based; conditions: time 14.0 day
Procedure, shortened: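 Female MMTV-PyMT transgenic mice (FVB/N background), 12 weeks old, randomized n = 6 per group; daily oral gavage 3 mg/kg for 14 days. Dosing solution: DMSO stock diluted in normal saline with 5.0% (V/V) Tween-80 to 3 mg/mL. Tumours weighed at end; mean ± SD, Student's t-test versus untreated controls.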

HCT-116 = assay: Induction of apoptosis in human HCT-116 cells assessed as PARP cleavage at 0.5 uM measured after 6 hrs by western blot assay relative to Di(1H-indol-3-yl)(4-(trifluoromethyl)phenyl)methylium methanesulfonate; assay type: functional
Procedure, shortened: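 HCT116 cells grown in RPMI-1640 with 10% FBS, exposed to 0.5 μM compound for 6 h. Lysates run on SDS-PAGE and blotted for PARP and cleaved PARP (primary antibodies 1:1000, ECL detection). The cleaved-PARP/PARP band intensity ratio was expressed relative to the reference compound set to 1. Mean ± SD, n = 3.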

[14] = Cmax in male/female Sprague-Dawley rat at 0.5 mg/kg, iv measured for 36 hrs by LC-MS/MS analysis; assay type: ADME, organism-based; set-up: route intravenous, dose 0.5 mg/kg, time 36 hrs; conditions: both, in vivo
[15] = Toxicity in mammary tumor MMTV-PyMT mouse model assessed as changes in body weight at 3 mg/kg, po administered daily for 14 days; assay type: organism-based; conditions: in vivo, 336 h, time 14 day
Procedure, shortened: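 Female MMTV-PyMT transgenic mice (FVB/N background), 12 weeks old, randomized n = 6 per group. They received daily oral gavage of 3 mg/kg for 14 days. Drug was dissolved in DMSO and diluted with saline containing 5.0% Tween-80 to 3 mg/mL final. Body weight was recorded after 14 days against untreated controls, mean ± SD.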

Chain of Nuclear receptor subfamily 4immunitygroup A member 1 (P22736 whole entry, the tested form may be a part): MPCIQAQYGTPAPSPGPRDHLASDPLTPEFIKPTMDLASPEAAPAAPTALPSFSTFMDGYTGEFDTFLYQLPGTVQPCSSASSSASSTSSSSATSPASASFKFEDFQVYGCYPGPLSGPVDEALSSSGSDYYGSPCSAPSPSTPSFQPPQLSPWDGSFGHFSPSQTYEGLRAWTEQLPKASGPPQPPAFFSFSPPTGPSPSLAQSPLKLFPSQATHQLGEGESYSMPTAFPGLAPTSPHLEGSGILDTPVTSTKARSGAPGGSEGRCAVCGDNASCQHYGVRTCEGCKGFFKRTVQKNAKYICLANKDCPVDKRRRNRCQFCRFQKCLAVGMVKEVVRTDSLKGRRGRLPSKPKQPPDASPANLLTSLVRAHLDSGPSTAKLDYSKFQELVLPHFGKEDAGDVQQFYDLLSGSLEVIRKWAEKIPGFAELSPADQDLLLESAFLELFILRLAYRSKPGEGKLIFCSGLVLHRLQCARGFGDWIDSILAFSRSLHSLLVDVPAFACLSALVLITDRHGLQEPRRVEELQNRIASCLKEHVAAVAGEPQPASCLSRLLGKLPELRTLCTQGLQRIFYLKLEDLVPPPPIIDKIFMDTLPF

| SMILES | half-life [1] [h] | Cmax [2] [ng/mL] | AUC(0-t) at 36 h [3] [ng·h/mL] | MRT [4] [h] | bioavailability [5] [%] | Cmax [6] [ng/mL] | MRT last at 36 h [7] [h] | MRT last at 36 h [8] [h] | AUC(0-t) at 36 h [9] [ng·h/mL] | Activity [10] | bioavailability [11] [%] | half-life [12] [h] | Cmax [13] [ng/mL] | Activity (MEF) | viability at 0.5 µM (SW-620) [%] | Activity (Mus musculus) | fold change (FC) (HCT-116) | Cmax [14] [ng/mL] | Activity [15] |
| --- | --- | --- | --- | --- | --- | --- | --- | --- | --- | --- | --- | --- | --- | --- | --- | --- | --- | --- | --- |
| CS(=O)(=O)[O-].FC(F)(F)c1ccc([C+](c2c[nH]c3ccccc23)c2c[nH]c3ccccc23)cc1 | 5.28 | 203 | 1730 | 3.59 | 22.8 | 1640 | 4.31 | 14.5 | 3950 |  |  |  |  |  |  |  |  |  |  |
| CS(=O)(=O)[O-].Cn1cc([C+](c2ccc(C(F)(F)F)cc2)c2c[nH]c3ccccc23)c2ccccc21 |  |  |  |  |  |  |  |  |  | Active | 14.6 | 2.66 | 57.9 | Active | 7.08 | Active | 13.54 | 561 | Non-Toxic |
